By IC50 is commonly meant the point on the concentration scale where inhibition reaches its midpoint. As a reminder, the GI50 is the concentration that inhibits growth by half. As a reminder, the logP is the decadic logarithm of the partition coefficient of the neutral form, usually between octanol and water.

Active and inactive are the calls of the source. The rule behind the calls is not given here.

Here are results for six compounds from ChEMBL document CHEMBL4052828, “Discovery of 4-((7H-Pyrrolo[2,3-d]pyrimidin-4-yl)amino)-N-(4-((4-methylpiperazin-1-yl)methyl)phenyl)-1H-pyrazole-3-carboxamide (FN-1501), an FLT3- and CDK-Kinase Inhibitor with Potentially High Efficiency against Acute Myelocytic Leukemia” (J Med Chem, 2018).

For data set [1], the target named is ALK tyrosine kinase receptor (Homo sapiens, UniProt Q9UM73). The data set can be described thus: Inhibition of human ALK using poly[Glu:Tyr] (4:1) as substrate preincubated for 20 mins followed by [gamma-33P]-ATP addition measure after 120 mins by filter binding method. Summed up:
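Compound in DMSO was added to the kinase mixture for 20 min at room temperature. The reaction was started with 10 μM [γ-33P]ATP and run 120 min at 25 °C.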

The target in the next data set is CDK2/Cyclin A1 (Homo sapiens, UniProt P24941). The data set can be described thus: Inhibition of human CDK2/Cyclin A1 using histone H1 as substrate preincubated for 20 mins followed by [gamma-33P]-ATP addition measure after 120 mins by filter binding method. Type of data set: protein-complex assay. Summed up:
(§1)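 Compound preincubated with kinase 20 min at room temperature. Filter-binding read-out, curve-fitted IC50; mean ± SD of three independent experiments.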

The target in data set [2] is Cyclin-dependent kinase 4/cyclin D1 (Homo sapiens, UniProt P11802). Kind of data set: Inhibition of human CDK4/Cyclin D1 using RB protein as substrate preincubated for 20 mins followed by [gamma-33P]-ATP addition measure after 120 mins by filter binding method. Type of data set: protein-complex assay. Summed up: (§2)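 Compound preincubated with kinase 20 min at room temperature. Reaction started with 10 μM [γ-33P]ATP and run 120 min at 25°C. Filter-binding read-out, curve-fitted IC50; mean ± SD of three independent experiments.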
Chain of Cyclin-dependent kinase 4/cyclin D1 (P11802 whole entry): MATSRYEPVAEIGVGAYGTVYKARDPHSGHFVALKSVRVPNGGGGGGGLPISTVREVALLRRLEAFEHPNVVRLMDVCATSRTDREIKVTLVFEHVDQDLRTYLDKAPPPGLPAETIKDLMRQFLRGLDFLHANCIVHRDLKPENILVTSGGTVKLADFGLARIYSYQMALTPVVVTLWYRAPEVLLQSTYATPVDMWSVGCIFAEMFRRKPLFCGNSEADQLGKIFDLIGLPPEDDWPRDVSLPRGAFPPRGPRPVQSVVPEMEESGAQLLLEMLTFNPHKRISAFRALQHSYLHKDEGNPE
Chain of Cyclin-dependent kinase 4/cyclin D1 (P24385 whole entry, further chain): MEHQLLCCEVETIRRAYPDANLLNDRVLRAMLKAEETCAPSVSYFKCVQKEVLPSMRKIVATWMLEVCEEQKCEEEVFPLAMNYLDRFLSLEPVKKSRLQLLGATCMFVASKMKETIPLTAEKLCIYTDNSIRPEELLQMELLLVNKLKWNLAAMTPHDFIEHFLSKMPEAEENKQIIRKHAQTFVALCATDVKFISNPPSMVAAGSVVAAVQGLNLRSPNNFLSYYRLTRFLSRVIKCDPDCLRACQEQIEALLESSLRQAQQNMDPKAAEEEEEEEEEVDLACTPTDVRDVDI

The next data set concerns RS4-11. Kind of data set: Growth inhibition of human RS4:11 cells after 72 hrs by CellTiter-Glo assay. Type of data set: functional. The settings on record: RS4-11, 72 h. On the technique in general: In ATP-based viability assays light output follows the ATP content of the culture.
A further data set concerns NCI-H82. Kind of data set: Growth inhibition of human NCI-H82 cells after 72 hrs by CellTiter-Glo assay. Format: functional. The settings on record: NCI-H82, 72 h.
A further data set deals with CDK6/cyclin D1 (Homo sapiens, UniProt Q00534). Kind of data set: Inhibition of human CDK6/Cyclin D1 using RB protein as substrate preincubated for 20 mins followed by [gamma-33P]-ATP addition measure after 120 mins by filter binding method. Format: protein-complex assay. In outline: as §2
Chain of CDK6/cyclin D1 (P24385 whole entry): as the sequence (P24385 whole entry, further chain) above
Chain of CDK6/cyclin D1 (Q00534 whole entry): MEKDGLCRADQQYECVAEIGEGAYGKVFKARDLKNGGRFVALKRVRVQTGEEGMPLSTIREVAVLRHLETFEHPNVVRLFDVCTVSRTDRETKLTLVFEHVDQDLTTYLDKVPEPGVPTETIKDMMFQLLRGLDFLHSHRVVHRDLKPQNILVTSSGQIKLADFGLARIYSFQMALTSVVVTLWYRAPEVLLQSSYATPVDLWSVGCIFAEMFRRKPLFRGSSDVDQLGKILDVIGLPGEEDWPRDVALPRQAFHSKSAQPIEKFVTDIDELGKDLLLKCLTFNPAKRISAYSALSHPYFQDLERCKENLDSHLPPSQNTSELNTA
The next data set relates to MGC-803. Kind of data set: Growth inhibition of human MGC803 cells after 72 hrs by CellTiter-Glo assay. Particulars: MGC-803, 72 h. Type of data set: functional.
Data set [3] has as its target T1, Receptor-type tyrosine-protein kinase FLT3 (Homo sapiens, UniProt P36888).
T1 sequence (P36888 whole entry): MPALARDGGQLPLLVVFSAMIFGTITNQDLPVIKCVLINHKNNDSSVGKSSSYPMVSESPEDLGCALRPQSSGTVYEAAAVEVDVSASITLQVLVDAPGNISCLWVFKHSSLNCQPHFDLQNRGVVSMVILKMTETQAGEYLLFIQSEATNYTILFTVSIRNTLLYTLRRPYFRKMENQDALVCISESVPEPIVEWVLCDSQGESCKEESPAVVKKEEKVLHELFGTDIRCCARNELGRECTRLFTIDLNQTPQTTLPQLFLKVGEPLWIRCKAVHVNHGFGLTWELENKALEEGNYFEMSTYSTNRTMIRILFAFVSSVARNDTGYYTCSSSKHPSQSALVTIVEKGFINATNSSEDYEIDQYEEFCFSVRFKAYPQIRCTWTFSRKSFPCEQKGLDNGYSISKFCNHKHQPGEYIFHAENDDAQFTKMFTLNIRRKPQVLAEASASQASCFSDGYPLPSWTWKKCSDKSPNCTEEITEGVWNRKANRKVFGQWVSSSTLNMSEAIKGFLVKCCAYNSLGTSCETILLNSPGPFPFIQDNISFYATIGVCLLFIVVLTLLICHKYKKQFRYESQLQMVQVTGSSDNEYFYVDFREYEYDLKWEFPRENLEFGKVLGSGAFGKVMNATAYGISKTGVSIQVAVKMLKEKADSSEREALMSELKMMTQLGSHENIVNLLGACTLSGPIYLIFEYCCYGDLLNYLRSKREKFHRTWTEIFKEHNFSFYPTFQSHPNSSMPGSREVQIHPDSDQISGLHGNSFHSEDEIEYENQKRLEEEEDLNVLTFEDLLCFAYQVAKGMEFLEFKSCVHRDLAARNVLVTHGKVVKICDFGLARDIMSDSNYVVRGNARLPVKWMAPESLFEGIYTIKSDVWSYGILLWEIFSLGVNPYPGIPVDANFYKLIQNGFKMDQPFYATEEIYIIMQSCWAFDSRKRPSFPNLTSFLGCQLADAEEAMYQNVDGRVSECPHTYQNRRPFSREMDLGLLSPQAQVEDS
The data set can be described thus: Inhibition of human FLT3 using EAIYAAPFAKKK as substrate preincubated for 20 mins followed by [gamma-33P]-ATP addition measure after 120 mins by filter binding method. Summed up:
as §1

The next data set relates to MCF7. The data set can be described thus: Growth inhibition of human MCF7 cells after 72 hrs by CellTiter-Glo assay. Format: functional. The settings on record: MCF7, 72 h.
A further data set relates to HCT-116. Kind of data set: Growth inhibition of human HCT116 cells after 72 hrs by CellTiter-Glo assay. Type of data set: functional. Particulars: HCT-116, 72 h.
For data set [4], the system named is MV4-11. The data set can be described thus: Growth inhibition of human MV4-11 cells after 72 hrs by CellTiter-Glo assay. Particulars: MV4-11, 72 h. Format: functional, cell-based. Summed up: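 MV4-11 cells grown in IMDM with 10% FBS, 2% L-glutamine and 1% pen/strep at 37 °C, 5% CO2. Seeded at 10000 cells/well and exposed to compound at various concentrations for 72 h. Viability read by CellTiter-Glo luminescence.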

Data set [5] deals with MV4-11. Kind of data set: Antitumor activity against human MV4-11 cells xenografted in nu/nu mouse assessed as tumor growth inhibition at 50 mg/kg, iv qd measured on day 21 relative to vehicle-treated control. Type of data set: functional. The settings on record: MV4-11, iv, 504 h, read-out: TGI. Summed up: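 Female nu/nu mice bearing MV4-11 xenografts; dosing began once tumors reached 200 mm3. Given iv once daily for 21 days, with a vehicle-only group. Body weight and tumor size tracked relative to initial values, set as 100%. Tumors weighed at the end of the 22-day treatment period.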
In general terms: Xenograft models place foreign cells or tissue in a host animal.

A short description of data set [6]: Terminal half life in rat liver microsomes by LC-MS/MS analysis. Particulars: read-out: beta t1/2 (converted). Type of data set: ADME, microsome. Summed up: (§3)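 Metabolic stability measured by incubating compound in human, rat, mouse, dog and monkey liver microsomes. Terminal t1/2 determined.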
(In general: Liver microsomes are a subcellular fraction often used to study metabolism.)

The nature of data set [7]: Terminal half life in mouse liver microsomes by LC-MS/MS analysis. Format: ADME, microsome. Particulars: read-out: beta t1/2 (converted). Summed up:
as §3

Data set [8] deals with MV4-11. Kind of data set: Growth inhibition of human MV4-11 cells at 1 uM after 72 hrs by CellTiter-Glo assay relative to control. Type of data set: functional. Particulars: MV4-11, 72 h, read-out: GI.
Data set [9] is described as follows: Intrinsic clearance in mouse liver microsomes by LC-MS/MS analysis. Type of data set: ADME, microsome. The settings on record: read-out: CLH.
Data set [10] in a line: Intrinsic clearance in rat liver microsomes by LC-MS/MS analysis. Type of data set: ADME, microsome. The settings on record: read-out: CLH.
Data set [11] can be described thus: Terminal half life in cynomolgus monkey liver microsomes by LC-MS/MS analysis. Type of data set: ADME, Macaca fascicularis, microsome. Particulars: read-out: beta t1/2 (converted). Summed up: as §3
The nature of data set [12]: Intrinsic clearance in human liver microsomes by LC-MS/MS analysis. Type of data set: ADME, microsome. The settings on record: read-out: CLH.
Data set [13] in a line: Terminal half life in human liver microsomes by LC-MS/MS analysis. Format: ADME, microsome. The settings on record: read-out: beta t1/2 (converted). Summed up: as §3
The nature of data set [14]: Terminal half life in dog liver microsomes by LC-MS/MS analysis. The settings on record: read-out: beta t1/2 (converted). Format: ADME, Canis lupus familiaris, microsome. In outline:
as §3

Data set [15] can be described thus: Intrinsic clearance in dog liver microsomes by LC-MS/MS analysis. Type of data set: ADME, Canis lupus familiaris, microsome. The settings on record: read-out: CLH.
The nature of data set [16]: Intrinsic clearance in cynomolgus monkey liver microsomes by LC-MS/MS analysis. Type of data set: ADME, Macaca fascicularis, microsome. The settings on record: read-out: CLH.
A short description of data set [17]: Lipophilicity, log P of the compound. The settings on record: octanol/water. Type of data set: physicochemical.
In data set [18] the target is Receptor-type tyrosine-protein kinase FLT3 (Homo sapiens) (UniProt P36888). The settings on record: 1 uM.
In data set [19] the test system is MV4-11. The data set can be described thus: Induction of apoptosis in human MV4-11 cells assessed as early apoptotic cells at 2 uM after 24 hrs by annexin V-FITC/propidium iodide staining-based flow cytometric method (reference value: 3.54%). Type of data set: functional.
The target of data set [20] is Receptor-type tyrosine-protein kinase FLT3 (Homo sapiens) (UniProt P36888). Particulars: 1 uM. This is another data set of the same source.
Data set [21] has the same target. The settings on record: 1 uM. The source holds these as a separate data set.
Data set [22] concerns MV4-11. The data set can be described thus: Induction of apoptosis in human MV4-11 cells assessed as late apoptotic cells at 2 uM after 24 hrs by annexin V-FITC/propidium iodide staining-based flow cytometric method (reference value: 2.54%). Format: functional.
The subject of data set [23] is MV4-11. The data set can be described thus: Cell cycle arrest in human MV4-11 cells assessed as accumulation at G0/G1 phase at 0.2 uM after 24 hrs by propidium iodide/BrdU staining-based flow cytometric method. Format: functional. In outline:
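Cells treated with compound for 24 h, then fixed. Double-stained with propidium iodide and BrdU for flow cytometric analysis of cell cycle distribution.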

For data set [24], the target named is Receptor-type tyrosine-protein kinase FLT3 (Homo sapiens) (UniProt P36888). Particulars: 1 uM. The source holds these as a separate data set.

Chain of ALK tyrosine kinase receptor (Q9UM73 whole entry): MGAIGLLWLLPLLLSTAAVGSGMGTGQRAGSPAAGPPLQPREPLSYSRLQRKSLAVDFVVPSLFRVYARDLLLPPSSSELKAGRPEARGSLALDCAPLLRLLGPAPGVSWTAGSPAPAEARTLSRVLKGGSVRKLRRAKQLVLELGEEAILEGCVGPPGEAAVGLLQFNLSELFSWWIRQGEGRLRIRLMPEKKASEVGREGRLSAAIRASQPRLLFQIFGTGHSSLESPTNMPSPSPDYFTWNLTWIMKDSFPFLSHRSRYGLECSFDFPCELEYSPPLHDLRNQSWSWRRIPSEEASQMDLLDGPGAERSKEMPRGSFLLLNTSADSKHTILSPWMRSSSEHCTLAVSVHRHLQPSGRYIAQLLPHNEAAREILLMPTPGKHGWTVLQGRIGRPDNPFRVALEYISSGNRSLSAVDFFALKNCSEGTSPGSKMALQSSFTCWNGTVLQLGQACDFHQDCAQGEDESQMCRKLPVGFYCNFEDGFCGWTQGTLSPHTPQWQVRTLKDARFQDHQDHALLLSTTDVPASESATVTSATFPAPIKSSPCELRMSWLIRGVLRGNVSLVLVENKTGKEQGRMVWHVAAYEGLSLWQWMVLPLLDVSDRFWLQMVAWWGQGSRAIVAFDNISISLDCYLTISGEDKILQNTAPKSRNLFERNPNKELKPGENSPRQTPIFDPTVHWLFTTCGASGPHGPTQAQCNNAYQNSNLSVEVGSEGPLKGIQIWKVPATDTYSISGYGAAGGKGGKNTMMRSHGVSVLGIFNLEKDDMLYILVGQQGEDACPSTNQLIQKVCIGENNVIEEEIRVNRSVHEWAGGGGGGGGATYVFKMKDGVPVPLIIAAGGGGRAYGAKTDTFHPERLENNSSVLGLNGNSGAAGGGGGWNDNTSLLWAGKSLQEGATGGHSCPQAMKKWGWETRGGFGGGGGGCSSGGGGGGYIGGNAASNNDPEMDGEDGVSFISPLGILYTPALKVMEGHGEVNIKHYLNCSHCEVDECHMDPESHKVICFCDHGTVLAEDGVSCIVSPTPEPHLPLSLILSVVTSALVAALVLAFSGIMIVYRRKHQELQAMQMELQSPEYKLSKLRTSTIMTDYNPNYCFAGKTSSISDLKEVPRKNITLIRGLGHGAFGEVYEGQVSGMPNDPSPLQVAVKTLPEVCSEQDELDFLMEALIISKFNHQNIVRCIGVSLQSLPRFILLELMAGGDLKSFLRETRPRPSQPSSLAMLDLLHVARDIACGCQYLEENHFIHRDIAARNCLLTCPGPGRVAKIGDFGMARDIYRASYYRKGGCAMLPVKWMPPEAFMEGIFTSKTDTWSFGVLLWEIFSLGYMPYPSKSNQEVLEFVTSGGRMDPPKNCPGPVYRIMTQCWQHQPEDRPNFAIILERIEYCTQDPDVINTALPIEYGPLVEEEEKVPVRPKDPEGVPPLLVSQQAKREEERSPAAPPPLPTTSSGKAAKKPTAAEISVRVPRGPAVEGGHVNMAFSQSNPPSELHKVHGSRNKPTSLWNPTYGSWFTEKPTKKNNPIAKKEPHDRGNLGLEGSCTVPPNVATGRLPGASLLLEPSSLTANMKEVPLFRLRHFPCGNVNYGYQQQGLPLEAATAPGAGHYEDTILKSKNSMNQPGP

As for `CN1CCN(Cc2ccc(NC(=O)c3n[nH]cc3Nc3ncnc4sccc34)cc2)CC1`, the IC50 in [1] is 94.1 nM; at CDK2/Cyclin A1 it was 5.85 to 9.47 nM; in [2], 3.33 to 5.57 nM; at CDK6/cyclin D1, 4.24 to 4.5 nM; in [3], 0.438 to 0.6 nM; in the data set on MV4-11 [4], 19 nM. The GI50 in the data set with RS4-11 was 130 nM; in the data set with NCI-H82, 170 nM; in the data set on MGC-803, 160 nM; in the data set with MCF7, 620 nM; with HCT-116 it was 370 nM.
Turning to `Nc1ccn([C@@H]2O[C@H](CO)[C@@H](O)[C@@H]2O)c(=O)n1` [CYTARABINE], in the data set with MV4-11 [5], the inhibition in vivo at 50 mg/kg is 61.9%.
On to `O=C(Nc1ccc(CN2CCOCC2)cc1)c1n[nH]cc1Nc1ncnc2sccc12`, for which the half-life in data set [6] is 7.08 min; in data set [7], 7.2 min; in data set [11], 10.9 min; in [13], 8.28 min; in data set [14], 1.5 min. The inhibition of growth at 1 µM in the data set with MV4-11 [8] was 98.5%. Further, the IC50 stood at 3.36 nM on CDK2/Cyclin A1, 2.4 nM in data set [2], 3.88 nM at CDK6/cyclin D1 and 0.623 nM in data set [3]. Further, the GI50 in the data set with RS4-11 turned out to be 170 nM; in the data set on NCI-H82, 290 nM; in the data set on MGC-803, 210 nM; in the data set with MCF7, 610 nM; in the data set on HCT-116, 580 nM. In addition, the CLint scaled came out at 765 mL/min/kg in [9]; 352 mL/min/kg in data set [10]; 165 mL/min/kg in data set [12]; 1330 mL/min/kg in data set [15]; 171 mL/min/kg in [16].
As to `O=C(Nc1ccc(CN2CCNCC2)cc1)c1n[nH]cc1Nc1ncnc2sccc12`, the logP in [17] amounted to 2.65. In addition, the IC50 at CDK2/Cyclin A1 was found to be 2.08 nM; in [3], 0.34 nM; in the data set with MV4-11 [4], 19 nM.
`O=C(Nc1ccc(CN2CCNCC2)cc1)c1n[nH]cc1Nc1ncnc2[nH]ccc12` displayed a log partition coefficient (logP) in data set [17] of 1.22. Further, the IC50 came out at 4.49 nM on CDK2/Cyclin A1, 1.03 nM in data set [3] and 53 nM with MV4-11 [4].
`CNC(=O)c1cc(Oc2ccc(NC(=O)Nc3ccc(Cl)c(C(F)(F)F)c3)cc2)ccn1` [SORAFENIB]: the inhibition result in data set [18], in [20], in data set [21] and in [24] was “Active” in each case. Also, the figures for the Activity with MV4-11 [19] and with MV4-11 [22] were 51.35% and 23.97%, respectively. Moreover, the 50% inhibitory concentration (IC50) in the data set on MV4-11 [4] worked out at 4 nM. Also, the outcome in the data set on MV4-11 [23] was Active.
